Out of some 360,000 compounds screened, about 200 (0.056%) were called active. This is one part of a sample in which actives are shown more often than they occur. Unmarked numbers belong to inactive results.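 How the source made its calls: active means mean normalized replicate activation at least 10% and every replicate at or above 10%; inconclusive means only one of the two criteria met; inactive means mean below 10% and not all replicates reach 10%.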

This passage reports activation results from PubChem BioAssay AID743238 (Broad Institute, 2013).

The assay is described as follows: Xi reactivation inducers in mouse fibroblasts – imaging, XiGFP fibroblasts, GFP high-content imaging, set 2, primary screen (AID 743238).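 Further: 0% = median of on-plate neutral control wells and 100% = ellipticine 6 µM median.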 Particulars: % GFP-positive cells imaging, 3 d, at 7.58 µM, active compounds read high, cells co-treated with 5-aza-dC sensitizer, scaled so ellipticine positive control = 100%. The essentials: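 System: XiGFP fibroblasts, SV40-immortalized. Medium: DMEM plus 5-aza-dC sensitizer. Doses: single point. Timing: 3 d treatment, 15 min room-temperature fixation. Control set: ellipticine 6 µM.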
Regarding `C[C@H](O)C#Cc1cnc2c(c1)C(=O)N([C@@H](C)CO)C[C@H](C)[C@@H](CN(C)C(=O)c1ccccc1)O2`, the activation is -0.975%.
The figure for `C[C@@H]1CN([C@@H](C)CO)C(=O)c2cc(NS(=O)(=O)c3ccc(F)cc3)ccc2O[C@@H]1CN(C)C(=O)NC1CCCCC1` is 0.0955%; for `C[C@H](CO)N1C[C@H](C)[C@H](CN(C)Cc2ccc(C(=O)Nc3ccccc3N)cc2)Oc2ccc(NC(=O)Nc3ccccc3)cc2CC1=O` it is 0.0505%; for `CCN(CC)c1ccc([N+](=O)[O-])cc1C(=O)O` it is -0.147%.
In the case of `O=C(NC(Cc1ccc(O)cc1)C(=O)O)/C(=C/c1ccccc1)NC(=O)c1ccccc1` (stereo not given) it was 0.249%.
The figure for `Cc1ccc(S(=O)(=O)N2C[C@H](O)COC[C@@H]3O[C@H](CC(=O)N[C@H]4CCN(Cc5ccccc5)C4)CC[C@H]32)cc1` is 0.108%; for `C[C@@H]1CCCCO[C@@H](CN(C)Cc2ccncc2)[C@@H](C)CN([C@H](C)CO)C(=O)c2cc(NS(=O)(=O)c3cccs3)ccc2O1` it is 0.415%.
Consider `O=C(Nc1cccc(C(=O)O)c1)/C(=C\c1ccccc1)NC(=O)c1ccc(Br)o1`, for which the activation is 97.3% (active).
The figure for `CC(=O)N1[C@@H]2c3ccc(-c4ccccc4)c(=O)n3C[C@@H]2[C@@H](CO)[C@@H]1C(=O)NCc1ccccc1F` is 0.21%; for `Cc1ccccc1-c1ccc([C@H]2[C@@H](CO)N3C(=O)CN(C(=O)c4cccnc4)C[C@@H]23)cc1` it is 0.209%.
For `CCS(=O)(=O)N1[C@H](CO)[C@@H](c2ccccc2)C12CN(C(=O)c1ccccc1F)C2`, the activation is 0.139%.
`CCCC(=O)Nc1ccc2c(c1)OC[C@H](C)N(CCc1ccccc1)C[C@H](C)[C@@H](OC)CN(C)C2=O`: the activation was -0.359%.
For the molecule `CCCNC(=O)NC[C@H]1[C@H](c2ccc(C3=CCCCC3)cc2)[C@H](CO)N1C(C)=O`, the activation is -0.0205%.
For the molecule `C/C=C/c1ccc([C@@H]2[C@H](CO)N(CC3CCOCC3)C23CN(S(=O)(=O)CC)C3)cc1`, the activation is 0.064%.
With `CO[C@H]1CN(C)C(=O)c2ccc(NC(=O)C3CCC3)cc2OC[C@H](C)NC[C@@H]1C`, the activation is 0.146%.
Consider `COc1cccc(/C=C/C(=O)OCC(=O)N2CCCc3ccccc32)c1`, for which the activation is 0.22%.
`C#Cc1cc(N2CCN(C(=O)c3ccoc3)CC2)n2nc(-c3cccc(Cl)c3)cc2n1`: the activation is 34% (active).
`O=C(c1ccncc1)N1CC(=O)N2[C@H](C1)[C@@H](c1ccc(C#CCC3CCCC3)cc1)[C@@H]2CO`: the activation was 0.192%.
Consider `Cc1noc(C)c1NC(=O)N(C)C[C@@H]1Oc2c(NC(=O)C3CCCCC3)cccc2C(=O)N([C@H](C)CO)C[C@@H]1C`, for which the activation was -0.974%.
`O=C(Nc1ccccc1F)N[C@@H]1CC[C@H](CCNC(=O)C2CC2)O[C@@H]1CO`: the activation was 0.587%.
As for `O=C(c1ccncc1)N1C[C@H]2[C@@H](c3ccccc31)[C@H](CO)N2C(=O)Nc1ccc(F)cc1`, the activation is 0.255%.
For the molecule `C[C@H]1CN([C@@H](C)CO)C(=O)c2cccc(NC(=O)CCCCCC(=O)Nc3ccccc3N)c2O[C@@H]1CN(C)C(=O)NC1CCCCC1`, the activation is -1.38%.
In the case of `COc1ccc2c3c([nH]c2c1)[C@@H](CO)N(Cc1cc(F)ccc1F)CC31CCN(C(=O)C2CCC2)CC1` it was 0.358%; in that of `N#C[C@@H]1[C@H](c2ccccc2-c2cccc(F)c2)[C@@H](CO)N1C(=O)C1CCCC1`, 0.007%.
On to `Cc1ccc(-c2ccc([C@H]3[C@H]4CN(S(=O)(=O)c5cccc(F)c5)CC(=O)N4[C@H]3CO)cc2)cc1`, for which the activation is 0.287%.
The figure for `N#C/C(=C/c1ccc(N2CCCCC2)o1)C(=O)NCCc1c[nH]c2ccccc12` is 119% (active); for `C/C=C/c1ccc2c(c1)O[C@H](CN(C)C(=O)Cc1cccnc1)[C@@H](C)CN([C@H](C)CO)S2(=O)=O` it is 0.77%; for `COc1ccc2c3c(n(C)c2c1)[C@H](CO)N(Cc1ccccc1)CC31CCN(C)CC1` it is 0.287%.
As for `CC[C@@H]1CC=CC[C@H](C)Oc2ccccc2C(=O)N(C)[C@H](Cc2ccccc2)C(=O)N1` (mixture of isomers), the activation is 0.007%.
Regarding `O=C(CC1CC1)N1[C@@H](CO)[C@H](c2ccccc2)C12CN(Cc1cccnc1)C2`, the activation was 0.0215%.
The figure for `C[C@@H]1CCCCO[C@H](CN(C)Cc2ccc3c(c2)OCO3)[C@H](C)CN([C@@H](C)CO)C(=O)c2cc(NS(=O)(=O)c3cccs3)ccc2O1` is -0.019%; for `COc1ccc(NC(=O)Nc2ccc3c(c2)C(=O)N([C@@H](C)CO)C[C@@H](C)[C@@H](CN(C)C(=O)CCCN(C)C)OCCCC[C@@H](C)O3)cc1` it is 0.0725%; for `C[C@@H]1CN([C@@H](C)CO)S(=O)(=O)c2ccc(Br)cc2O[C@@H]1CN(C)C(=O)CN(C)C` it is 0.922%.
With `O=C(C[C@H]1C=C[C@@H](NC(=O)Nc2cc(F)ccc2F)[C@@H](CO)O1)NCc1ccc2c(c1)OCO2`, the activation is 0.137%.
Turning to `Cc1ccccc1S(=O)(=O)N1C[C@H](O)COC[C@H]2O[C@H](CC(=O)N3CCCCC3)CC[C@@H]21`, the activation was 0.037%.
For the molecule `CCCNC(=O)N1CC(=O)N2[C@H](C1)[C@@H](c1ccc(C#Cc3ccccc3)cc1)[C@@H]2CO`, the activation was -0.0025%.
For the molecule `COc1ccc(S(=O)(=O)Nc2ccc3c(c2)C(=O)N([C@@H](C)CO)C[C@H](C)[C@@H](CN(C)C(=O)c2ccccc2)OCCCC[C@H](C)O3)cc1`, the activation is 0.072%.
As to `CSc1nnc(SCc2nc3sc(C(=O)O)c(C)c3c(=O)[nH]2)s1`, the activation was 0.212%.
With `CCCN(C)C[C@@H]1Oc2ncc(C#Cc3ccccc3)cc2C(=O)N([C@H](C)CO)C[C@@H]1C`, the activation was -0.009%.
In the case of `CC=Cc1ccc2n(c1=O)C[C@@H]1[C@@H](CO)[C@H](C(=O)NC3CCCC3)[C@H]2N1C(=O)c1cnccn1` (mixture of isomers), the activation was 0.002%.
The figure for `Cc1c(/C=N\NC(=O)c2cc3ccccc3o2)c2ccccc2n1C` is 16.6% (active).
Turning to `O=C(c1ccccn1)N1CC2(C1)[C@@H](c1ccccc1)[C@@H](CO)N2C(=O)C1CCCCC1`, the activation was -0.0175%.
Consider `O=C(C[C@@H]1C[C@H]2c3cc(NC(=O)Nc4ccccc4F)ccc3O[C@H]2[C@@H](CO)O1)NC1CCCCC1`, for which the activation was -0.047%.
In the case of `C[C@H]1CN([C@@H](C)CO)C(=O)c2cc(Br)cnc2O[C@H]1CN(C)Cc1cccc(F)c1`, the activation is 0.497%.
Regarding `CCC(=O)N1CC(=O)N2[C@@H](CO)[C@@H](c3ccc(C#CC4CCCC4)cc3)[C@@H]2C1`, the activation is -0.0225%.
For the molecule `COc1cccc(S(=O)(=O)N[C@H]2C=C[C@@H](CC(=O)NCc3ccccc3)O[C@@H]2CO)c1`, the activation is -0.504%.
In the case of `COc1ccc(S(=O)(=O)N(C)C[C@@H]2Oc3ccc(NC(=O)Cc4ccccc4)cc3CC(=O)N([C@@H](C)CO)C[C@H]2C)cc1`, the activation was -0.0685%.
Turning to `COCC#Cc1ccc([C@@H]2[C@@H](CO)N3C(=O)CN(C(=O)Nc4cc(F)ccc4F)C[C@@H]23)cc1`, the activation is 0.227%.
Consider `C/C=C/c1ccc([C@H]2[C@@H](CO)N(C(=O)CC)[C@H]2CN(C)C(=O)C2CC2)cc1`, for which the activation was 0.008%.
In the case of `C[C@@H]1CCCCO[C@@H](CN(C)Cc2ccc(C(=O)Nc3ccccc3N)cc2)[C@H](C)CN([C@H](C)CO)C(=O)c2cc(N(C)C)ccc2O1`, the activation is 2.13%.
Turning to `CCC(=O)NC[C@H]1[C@@H](c2ccc(C3=CCCC3)cc2)[C@@H](CO)N1C(=O)C1CC1`, the activation is -0.043%.
For the molecule `COc1ccc2c3c(n(C)c2c1)[C@H](CO)NCC31CN(S(=O)(=O)c2cccc(C)c2)C1`, the activation is 0.887%.
Regarding `O=C(NCCc1c[nH]c2ccccc12)c1cc2ccccc2oc1=O`, the activation was -0.0325%.
`CC(C)C#Cc1cnc2c(c1)C(=O)N([C@@H](C)CO)C[C@@H](C)[C@H](CN(C)C(=O)CCN1CCCCC1)O2`: the activation was 0.409%.
Consider `C[C@@H](NC(=O)C[C@@H]1C[C@@H]2c3cc(NC(=O)c4cccnc4)ccc3O[C@@H]2[C@H](CO)O1)c1ccccc1`, for which the activation was -0.0445%.
As to `C[C@@H]1CN([C@H](C)CO)C(=O)c2cccc(NS(=O)(=O)c3ccc(Cl)cc3)c2O[C@@H]1CN(C)CC1CC1`, the activation was 0.281%.
On to `C[C@H](CO)N1C[C@H](C)[C@H](CN(C)S(=O)(=O)c2ccc(Cl)cc2)Oc2ccc(NC(=O)C3CCCCC3)cc2C1=O`, for which the activation was -0.051%.
The figure for `COc1cccc(-c2ccc([C@@H]3[C@H]4CN(C(=O)c5cccnc5)CC(=O)N4[C@H]3CO)cc2)c1` is 0.076%; for `O=C(C[C@H]1C[C@H]2c3cc(NC(=O)Nc4ccc(C(F)(F)F)cc4)ccc3O[C@H]2[C@@H](CO)O1)NCc1cccnc1` it is 0.387%.
With `COc1cccc(-c2cnc3c(c2)C(=O)N([C@H](C)CO)C[C@H](C)[C@H](CN(C)Cc2ccncc2)O3)c1`, the activation was 0.983%.
For `Cc1ccc(NC(=O)c2cc([N+](=O)[O-])ccc2Cl)c(O)c1`, the activation was 0.0305%.
On to `C[C@H](CO)N1C[C@H](C)[C@H](CN(C)Cc2ccncc2)Oc2ccc(NS(=O)(=O)c3cn(C)cn3)cc2C1=O`, for which the activation was -0.119%.
Take `CC(C)NC(=O)N1[C@H](CO)[C@@H]2c3ccccc3N(C(=O)Nc3cccc(Cl)c3)C[C@@H]21`: the activation was 0.198%.
In the case of `COc1ccc(S(=O)(=O)Nc2cccc3c2O[C@H](CN(C)C(=O)Nc2cccc4ccccc24)[C@H](C)CN([C@@H](C)CO)C3=O)cc1`, the activation is -0.983%.
The figure for `O=C(C[C@@H]1C=C[C@H](NC(=O)C2CCC2)[C@@H](CO)O1)NCC1CC1` is 0.225%.
